Assay outcomes: PubChem, several laboratories
CTSL1 counter: Fasciola hepatica cathepsin L1 inhibitors, primary screen, counter-screen for PFM18AAP inhibitor project, biochemical, QFRET, fluorogenic peptide substrate; AID 1906, 2009; recombinant F. hepatica cathepsin L1, Z-Leu-Arg-MCA fluorescence; inhibition, % at 5.96 µM; 300,000 compounds, 0.49% hits;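 active = inhibition above the mean of all tested compounds plus 3 SD, set per screening campaign, cut at about 17% in these data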;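 also: 0% = plate median of test compound wells and 100% = 1 µM Z-Phe-Ala-diazomethylketone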
HKDC1 inh: HKDC1 hexokinase inhibitors, primary screen, biochemical, fluorescence, uHTS. Q2TB90. recombinant HKDC1, G6PDH/diaphorase resazurin coupled fluorescence. inhibition, % at 20 µM. 340,000 compounds, 0.16% hits. AID 493160, 2011;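 active = inhibition above about 35% when tested at 20 µM, limit read from the data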;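 also: plate controls were DMSO wells with enzyme for no effect and DMSO wells lacking enzyme for full effect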
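Test system: HK5 enzyme. Quantity: 5 µg/mL HK5 final. Reagent: glucose and ATP substrates. Schedule: 90 min reaction incubation at room temperature, dark. Technique: resazurin-to-resorufin fluorescence via G6PDH and diaphorase coupling, 525/613 nm. Control set: DMSO wells with and without enzyme mix.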
ATG4B inh: ATG4B protease inhibitors, primary screen, biochemical, fluorescence, uHTS; Cysteine protease ATG4B (Homo sapiens), Q9Y4P1; ATG4B cleavage of LC3-PLA2, NBD-HPC fluorescence, 1 h; inhibition, % at 8.33 µM; 340,000 compounds, 0.51% hits; in the data active = inhibition above about 40%
Diaph inh CS: diaphorase inhibitors and chemical oxidizers, primary screen, counter-screen for diaphorase-coupled primary assays, biochemical, uHTS, resorufin fluorescence | 190,000 compounds, 0.69% hits | diaphorase resazurin-to-resorufin fluorescence, NADH, 16 min; bacterial (C. kluyveri) enzyme, not human | AID 1217, 2008 | inhibition, % at 20 µM;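 active = primary screen inhibition at 20 µM above a set limit, cut at about 50% in these data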;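 also: plate controls were DMSO with full reaction for no effect and wells lacking NADH for full effect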
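Assay system: diaphorase enzyme from Clostridium kluyveri; Input: enzyme working solution with 0.14 U/mL diaphorase; Timing: 16 min at room temperature; Technique: resorufin fluorescence, excitation 544 nm, emission 590 nm; Benchmarks: positive control minus NADH, DMSO neutral control.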
Diaphorase act: compounds boosting diaphorase resazurin reduction – biochemical, uHTS, resorufin fluorescence, counter-screen for diaphorase-coupled primary assays, primary screen | Diaphorase/resazurin coupled assay, 16 min; hits give high values; 1 = vehicle wells, 0 = NADH-free wells | activation factor at 20 µM | 190,000 compounds, 0.005% hits;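 active = diaphorase activity raised at least twofold by the compound at 20 µM; inactive = activation factor below 2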
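System – purified diaphorase enzyme from Clostridium kluyveri · Input – enzyme 0.07 U/mL final · Also added – final NADH 0.114 mM, resazurin 0.1 mM · Measured by – fluorescence of resorufin, 544 nm excitation, 590 nm emission · Timing – 16 min enzyme reaction, ambient temperature · Measure – resorufin increase flagging diaphorase activators or reducers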
ATG4B confirm: ATG4B protease inhibitors, retest, confirmation, biochemical, fluorescence, single concentration. shares compounds with ATG4B inh. ATG4B protease fluorescent substrate cleavage assay. inhibition, % at 8.33 µM. 320 compounds, 92% hits; in the data active = inhibition above about 39%
PLA2 ctr: PLA2 enzyme inhibition, counter-screen for ATG4B inhibitor project, biochemical, single concentration, uHTS hits; shares compounds with ATG4B inh; purified PLA2, NBD-C6-HPC fluorescence, 45 min; inhibition, % at 8.33 µM; 1,600 compounds, 66% hits; in the data active = inhibition above about 50%
Target sequence (P04054 whole entry, looked up): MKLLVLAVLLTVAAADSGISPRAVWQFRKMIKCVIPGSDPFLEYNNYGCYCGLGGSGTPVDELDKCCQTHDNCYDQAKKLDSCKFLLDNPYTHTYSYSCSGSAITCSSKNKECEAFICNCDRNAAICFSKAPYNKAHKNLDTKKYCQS
* marks the source's active call; other numbers are inactive results; x = no result given. Hits are enriched below; roughly 1.4% of the tested compounds scored in any of these assays.

SMILES | CTSL1 counter | HKDC1 inh | ATG4B inh | Diaph inh CS | Diaphorase act | PLA2 ctr | others
CCN(CC)CCN(Cc1cc2cc3c(cc2[nH]c1=O)OCCO3)C(=S)NCC1CCCO1 (stereo not given) | -2 | -3 | -4 | -4 | 1 | x
CCOc1cc(/C=C2\N=C(SCC)SC2=O)cc([N+](=O)[O-])c1OC(C)=O | 1 | 9 | 76* | 90* | 0.1 | 75*
CCCc1nc2oc3c(NCCN4CCOCC4)ncnc3c2c2c1CCCC2 | 0 | 12 | -8 | 8 | 0.9 | x
CC(=O)c1ccc2c(c1)C1C=CCC1C(c1ccncc1)N2 (stereo not given) | 4 | 11 | -6 | 20 | 0.8 | x
CC(/C=C1\SC(=S)N(NS(=O)(=O)c2ccc(C)cc2)C1=O)=C\c1ccccc1 | 0 | 14 | 62* | x | x | 72*
CC(=O)Nc1cccc(-c2cc(-c3c(Cl)cccc3Cl)no2)c1 | 2 | 2 | 5 | x | x | x
Cc1nn(CCC(N)=O)c2nc(-c3cccs3)cc(C(F)(F)F)c12 | 1 | -15 | 86* | 1 | 1 | 84*
CCOC(=O)c1ccc(NCCc2ccc(OC)c(OC)c2)c(N)c1 | 1 | -5 | 7 | x | x | x
CC1(c2ccc(NC(=O)c3ccccc3F)cc2)CC1(Cl)Cl (stereo not given) | 2 | 1 | 57* | x | x | 67*
COc1ccc(CNC(=O)C(c2ccc(C)o2)N(C(=O)c2csnn2)c2ccc(C(C)C)cc2)cc1 (stereo not given) | 7 | 5 | 43* | 21 | 0.8 | 41
Cc1ccc(C)c(OCC(O)CNC2CCCC2)c1 (stereo not given) | 1 | 0 | 2 | x | x | x
CC(C)c1ccc(NC2CCCN(C(=O)CCN3Cc4ccccc4C3=O)C2)cc1 (stereo not given) | 1 | 1 | 44* | x | x | 38 | ATG4B confirm=73*
O=S(=O)(c1ccc2c(c1)CCN2)N1CCCC1 | x | -5 | -27 | x | x | x
CCCCc1cc(=O)oc2cc(OCC(=O)N3CCOCC3)ccc12 | -3 | -2 | -15 | x | x | x
CN(C(=O)COC(=O)CNC(=O)c1ccc(C(C)(C)C)cc1)c1c(N)n(Cc2ccccc2)c(=O)[nH]c1=O | -1 | 5 | -5 | x | x | x
CCCCC[C@@H]1C=C(C(=O)O)[C@H](c2ccc3c(c2)OCO3)N1S(=O)(=O)c1ccc(C)cc1 | x | 0 | 50* | x | x | 57*
O=C(c1ccc(Cn2c(=S)[nH]c3ccccc3c2=O)cc1)N1CCN(c2ccccn2)CC1 | 0 | -5 | 47* | 26 | 0.7 | 66*
O=C1ON(Cc2ccccc2)C(c2ccccc2)N1c1ccccc1 (stereo not given) | x | -2 | 4 | x | x | x
CCOc1ccc(N(CC(=O)NCc2ccc(OC)cc2)S(C)(=O)=O)cc1 | 10 | 4 | 0 | x | x | x
CN(C)CC1CCC/C(=C\c2ccc(OC(=O)/C=C/c3ccccc3)cc2)C1=O (stereo not given) | x | 33 | 2 | x | x | x
COc1ccc(S(=O)(=O)N2CCC(C(=O)NCCc3ccccc3)CC2)cc1 | 12 | -3 | 7 | x | x | x
O=C(O)C(CCC(C(=O)O)c1ccccc1)c1ccccc1 (stereo not given) | x | -8 | -3 | x | x | x
COc1ccc(C(C)=O)cc1CSc1nc2ccccc2c(=O)n1-c1ccccc1C | -3 | 3 | 53* | 18 | 0.8 | 81*
Cc1cccc2nc(-c3cccnc3)c(NCCC(C)C)n12 | -2 | 4 | 40* | 17 | 0.8 | 51*
Cc1cc(N/N=C/c2ccccc2)nc(NCc2ccccc2)n1 | -4 | -2 | 69* | 12 | 0.9 | 76*
Cc1cc(C(=O)N/N=C/c2ccc(-c3cccc(Br)c3)o2)n[nH]1 | 4 | -6 | -2 | x | x | x
